Test results: ChEMBL document CHEMBL3627646, “Synthesis and biological activity of amino acid derivatives of avarone and its model compound” (Bioorg Med Chem, 2015)
Converted amounts (≈) assume the structure as drawn. The source made the active and inactive calls. The rule behind the calls is not given here.

Tested on: HeLa
Experiment: Cell cycle arrest in human HeLa cells assessed as reduction in G1 phase at 2 time IC50 after 24 hrs using propidium iodide staining by cytofluorometric analysis
Format: functional, cell-based
Details: not given
Procedure, shortened: (§1)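 Trypsinized, fixed in ice-cold 70% ethanol then held at −20 °C at least one week. Treated with RNase 100 µg/mL at 37 °C 30 min, stained with PI 40 µg/mL at least 30 min. Flow cytometry on ≥10,000 cells.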

Structure (SMILES) | Activity
CC1=CCC[C@H]2[C@](C)(CC3=CC(=O)C=C(N[C@@H](CC(C)C)C(=O)O)C3=O)[C@@H](C)CC[C@]12C | Active

Tested on: Aspergillus brasiliensis
Experiment: Antifungal activity against Aspergillus brasiliensis ATCC 16404 after 24 hrs by microbroth double dilution method
Format: functional
Details: ATCC 16404, 24 h

Structure (SMILES) | MIC
CC1=CCC[C@H]2[C@](C)(CC3=CC(=O)C=C(N[C@@H](CC(C)C)C(=O)O)C3=O)[C@@H](C)CC[C@]12C | 1410 µM (≈ 624 µg/mL)

Tested on: HeLa
Experiment: Induction of apoptosis in human HeLa cells assessed as accumulation at sub-G1 phase after 24 hrs using propidium iodide staining by flow cytometric analysis
Format: functional, cell-based
Details: not given

Structure (SMILES) | Activity
CC1=CCC[C@H]2[C@](C)(CC3=CC(=O)C=C(N[C@@H](CC(C)C)C(=O)O)C3=O)[C@@H](C)CC[C@]12C | Active

Tested on: A549
Experiment: Cytotoxicity against human A549 cells assessed as cell survival after 72 hrs by MTT assay
Format: functional, cell-based
Details: A549, 72 h
Procedure, shortened: (§2)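 Cells seeded (HeLa 2000, MDA-MB-453 3000, others 5000 per well), treated 24 h later (K562 after 2 h). Five double-diluted final concentrations, 200–12.5 μM, from 10 mM DMSO stocks, in RPMI-1640 with 10% FBS, pH 7.2, 72 h. MTT 4 h at 37 °C, SDS added, A570 read next day. Survival relative to medium control; IC50 from survival curves; triplicate; cisplatin positive control.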

Structure (SMILES) | IC50
CC1=CCC[C@H]2[C@](C)(CC3=CC(=O)C=C(N[C@@H](CC(C)C)C(=O)O)C3=O)[C@@H](C)CC[C@]12C | 19.7 µM

Tested on: Micrococcus flavus
Experiment: Antibacterial activity against Micrococcus flavus ATCC 10240 after 24 hrs by microbroth double dilution method
Format: functional
Details: ATCC 10240, 24 h
Procedure, shortened: (§3)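 Microbroth double dilution in Mueller Hinton broth; compound stock 10 mg/mL in DMSO serially halved across rows. Wells inoculated with 10 μL culture at 10^6 cells/mL, incubated 37 °C for 24 h. Amikacin row as positive control, DMSO row as negative control. MIC taken as lowest concentration inhibiting bacterial growth.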

Structure (SMILES) | MIC
CC1=CCC[C@H]2[C@](C)(CC3=CC(=O)C=C(N[C@@H](CC(C)C)C(=O)O)C3=O)[C@@H](C)CC[C@]12C | 88.3 µM (≈ 39 µg/mL)

Tested on: Pseudomonas aeruginosa
Experiment: Antibacterial activity against Pseudomonas aeruginosa ATCC 9027 after 24 hrs by microbroth double dilution method
Format: functional
Details: ATCC 9027, 24 h
Procedure, shortened: as §3

Structure (SMILES) | MIC
CC1=CCC[C@H]2[C@](C)(CC3=CC(=O)C=C(N[C@@H](CC(C)C)C(=O)O)C3=O)[C@@H](C)CC[C@]12C | 88.3 µM (≈ 39 µg/mL)

Tested on: Proteus hauseri
Experiment: Antibacterial activity against Proteus hauseri ATCC 13315 after 24 hrs by microbroth double dilution method
Format: functional
Details: ATCC 13315, 24 h
Procedure, shortened: as §3

Structure (SMILES) | MIC
CC1=CCC[C@H]2[C@](C)(CC3=CC(=O)C=C(N[C@@H](CC(C)C)C(=O)O)C3=O)[C@@H](C)CC[C@]12C | 44.2 µM (≈ 19.5 µg/mL)

Tested on: MRC5
Experiment: Cytotoxicity against human MRC5 cells assessed as cell survival after 72 hrs by MTT assay
Format: cell-based
Details: MRC5, 72 h
Procedure, shortened: as §2

Structure (SMILES) | IC50
CC1=CCC[C@H]2[C@](C)(CC3=CC(=O)C=C(N[C@@H](CC(C)C)C(=O)O)C3=O)[C@@H](C)CC[C@]12C | 73.4 µM

Tested on: HeLa
Experiment: Induction of apoptosis in human HeLa cells assessed as accumulation at sub-G1 phase after 24 hrs in presence of caspase-3 inhibitor Z-DEVD-FMK using propidium iodide staining by flow cytometric analysis
Format: functional, cell-based
Details: not given

Structure (SMILES) | Activity
CC1=CCC[C@H]2[C@](C)(CC3=CC(=O)C=C(N[C@@H](CC(C)C)C(=O)O)C3=O)[C@@H](C)CC[C@]12C | inactive

Tested on: HeLa
Experiment: Cell cycle arrest in human HeLa cells assessed as reduction in G1 phase at IC50 after 24 hrs using propidium iodide staining by cytofluorometric analysis
Format: functional, cell-based
Details: not given
Procedure, shortened: as §1

Structure (SMILES) | Activity
CC1=CCC[C@H]2[C@](C)(CC3=CC(=O)C=C(N[C@@H](CC(C)C)C(=O)O)C3=O)[C@@H](C)CC[C@]12C | Active

Tested on: HeLa
Experiment: Cytotoxicity against human HeLa cells assessed as cell survival after 72 hrs by MTT assay
Format: functional, cell-based
Details: not given
Procedure, shortened: as §2

Structure (SMILES) | IC50
CC1=CCC[C@H]2[C@](C)(CC3=CC(=O)C=C(N[C@@H](CC(C)C)C(=O)O)C3=O)[C@@H](C)CC[C@]12C | 7.72 µM

Tested on: K562
Experiment: Cytotoxicity against human K562 cells assessed as cell survival after 72 hrs by MTT assay
Format: functional, cell-based
Details: K562, 72 h
Procedure, shortened: as §2

Structure (SMILES) | IC50
CC1=CCC[C@H]2[C@](C)(CC3=CC(=O)C=C(N[C@@H](CC(C)C)C(=O)O)C3=O)[C@@H](C)CC[C@]12C | 11.2 µM

Tested on: Clostridium sporogenes
Experiment: Antibacterial activity against Clostridium sporogenes ATCC 19404 after 24 hrs by microbroth double dilution method
Format: functional
Details: ATCC 19404, 24 h
Procedure, shortened: as §3

Structure (SMILES) | MIC
CC1=CCC[C@H]2[C@](C)(CC3=CC(=O)C=C(N[C@@H](CC(C)C)C(=O)O)C3=O)[C@@H](C)CC[C@]12C | 44.2 µM (≈ 19.5 µg/mL)

Tested on: HeLa
Experiment: Cell cycle arrest in human HeLa cells assessed as accumulation at sub-G1 phase at IC50 after 24 hrs using propidium iodide staining by cytofluorometric analysis
Format: functional, cell-based
Details: not given
Procedure, shortened: as §1

Structure (SMILES) | Activity
CC1=CCC[C@H]2[C@](C)(CC3=CC(=O)C=C(N[C@@H](CC(C)C)C(=O)O)C3=O)[C@@H](C)CC[C@]12C | Active

Tested on: Micrococcus luteus
Experiment: Antibacterial activity against Micrococcus luteus ATCC 4698 after 24 hrs by microbroth double dilution method
Format: functional
Details: ATCC 4698, 24 h
Procedure, shortened: as §3

Structure (SMILES) | MIC
CC1=CCC[C@H]2[C@](C)(CC3=CC(=O)C=C(N[C@@H](CC(C)C)C(=O)O)C3=O)[C@@H](C)CC[C@]12C | 11.1 µM (≈ 4.9 µg/mL)

Tested on: MDA-MB-453
Experiment: Cytotoxicity against human MDA-MB-453 cells assessed as cell survival after 72 hrs by MTT assay
Format: functional, cell-based
Details: MDA-MB-453, 72 h
Procedure, shortened: as §2

Structure (SMILES) | IC50
CC1=CCC[C@H]2[C@](C)(CC3=CC(=O)C=C(N[C@@H](CC(C)C)C(=O)O)C3=O)[C@@H](C)CC[C@]12C | 10.9 µM

Tested on: HeLa
Experiment: Induction of apoptosis in human HeLa cells assessed as accumulation at sub-G1 phase after 24 hrs in presence of caspase-8 inhibitor Z-IETD-FMK using propidium iodide staining by flow cytometric analysis
Format: functional, cell-based
Details: not given

Structure (SMILES) | Activity
CC1=CCC[C@H]2[C@](C)(CC3=CC(=O)C=C(N[C@@H](CC(C)C)C(=O)O)C3=O)[C@@H](C)CC[C@]12C | inactive

Tested on: Kocuria rhizophila
Experiment: Antibacterial activity against Kocuria rhizophila ATCC 9341 after 24 hrs by microbroth double dilution method
Format: functional
Details: ATCC 9341, 24 h
Procedure, shortened: as §3

Structure (SMILES) | MIC
CC1=CCC[C@H]2[C@](C)(CC3=CC(=O)C=C(N[C@@H](CC(C)C)C(=O)O)C3=O)[C@@H](C)CC[C@]12C | 709 µM (≈ 313 µg/mL)

Tested on: Artemia salina
Experiment: Cytotoxicity in Brine shrimp assessed as nauplii mortality after 24 hrs
Format: organism-based
Details: in vivo
Procedure, shortened: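 Artemia salina eggs hatched in aerated tap water with dried yeast at 18–20 °C under illumination for 48 h, and freshly hatched nauplii were used. Compounds in DMSO (0.01–1 mg) were added to 950 µL artificial seawater containing 10–20 nauplii, with 5% final DMSO. After 24 h under illumination at room temperature, dead and surviving nauplii were counted and statistically analysed.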

Structure (SMILES) | LC50
CC1=CCC[C@H]2[C@](C)(CC3=CC(=O)C=C(N[C@@H](CC(C)C)C(=O)O)C3=O)[C@@H](C)CC[C@]12C | 117 ppm

Tested on: Candida albicans
Experiment: Antifungal activity against Candida albicans ATCC 10231 after 24 hrs by microbroth double dilution method
Format: functional
Details: ATCC 10231, 24 h

Structure (SMILES) | MIC
CC1=CCC[C@H]2[C@](C)(CC3=CC(=O)C=C(N[C@@H](CC(C)C)C(=O)O)C3=O)[C@@H](C)CC[C@]12C | < 5.54 µM

Tested on: Staphylococcus aureus
Experiment: Antibacterial activity against Staphylococcus aureus ATCC 6538 after 24 hrs by microbroth double dilution method
Format: functional
Details: ATCC 6538, 24 h
Procedure, shortened: as §3

Structure (SMILES) | MIC
CC1=CCC[C@H]2[C@](C)(CC3=CC(=O)C=C(N[C@@H](CC(C)C)C(=O)O)C3=O)[C@@H](C)CC[C@]12C | 5.55 µM (≈ 2.45 µg/mL)

Tested on: Bacillus subtilis
Experiment: Antibacterial activity against Bacillus subtilis ATCC 6633 after 24 hrs by microbroth double dilution method
Format: functional
Details: ATCC 6633, 24 h
Procedure, shortened: as §3

Structure (SMILES) | MIC
CC1=CCC[C@H]2[C@](C)(CC3=CC(=O)C=C(N[C@@H](CC(C)C)C(=O)O)C3=O)[C@@H](C)CC[C@]12C | 88.3 µM (≈ 39 µg/mL)

Tested on: Escherichia coli
Experiment: Antibacterial activity against Escherichia coli ATCC 25922 after 24 hrs by microbroth double dilution method
Format: functional
Details: ATCC 25922, 24 h
Procedure, shortened: as §3

Structure (SMILES) | MIC
CC1=CCC[C@H]2[C@](C)(CC3=CC(=O)C=C(N[C@@H](CC(C)C)C(=O)O)C3=O)[C@@H](C)CC[C@]12C | 5.55 µM (≈ 2.45 µg/mL)

Tested on: HeLa
Experiment: Induction of apoptosis in human HeLa cells assessed as accumulation at sub-G1 phase after 24 hrs in presence of caspase-9 inhibitor Z-LEHD-FMK using propidium iodide staining by flow cytometric analysis
Format: functional, cell-based
Details: not given

Structure (SMILES) | Activity
CC1=CCC[C@H]2[C@](C)(CC3=CC(=O)C=C(N[C@@H](CC(C)C)C(=O)O)C3=O)[C@@H](C)CC[C@]12C | inactive

Tested on: Salmonella enterica
Experiment: Antibacterial activity against Salmonella enterica ATCC 13076 after 24 hrs by microbroth double dilution method
Format: functional
Details: ATCC 13076, 24 h
Procedure, shortened: as §3

Structure (SMILES) | MIC
CC1=CCC[C@H]2[C@](C)(CC3=CC(=O)C=C(N[C@@H](CC(C)C)C(=O)O)C3=O)[C@@H](C)CC[C@]12C | 88.3 µM (≈ 39 µg/mL)

Tested on: not listed separately
Experiment: Cytotoxicity against human Fem-X cells assessed as cell survival after 72 hrs by MTT assay
Format: functional, cell-based
Details: not given
Procedure, shortened: as §2

Structure (SMILES) | IC50
CC1=CCC[C@H]2[C@](C)(CC3=CC(=O)C=C(N[C@@H](CC(C)C)C(=O)O)C3=O)[C@@H](C)CC[C@]12C | 10.9 µM

Tested on: Saccharomyces cerevisiae
Experiment: Antifungal activity against Saccharomyces cerevisiae ATCC 9763 after 24 hrs by microbroth double dilution method
Format: functional
Details: ATCC 9763, 24 h

Structure (SMILES) | MIC
CC1=CCC[C@H]2[C@](C)(CC3=CC(=O)C=C(N[C@@H](CC(C)C)C(=O)O)C3=O)[C@@H](C)CC[C@]12C | 176 µM (≈ 77.9 µg/mL)

Tested on: HeLa
Experiment: Cell cycle arrest in human HeLa cells assessed as accumulation at sub-G1 phase at 2 time IC50 after 24 hrs using propidium iodide staining by cytofluorometric analysis
Format: functional, cell-based
Details: not given
Procedure, shortened: as §1

Structure (SMILES) | Activity
CC1=CCC[C@H]2[C@](C)(CC3=CC(=O)C=C(N[C@@H](CC(C)C)C(=O)O)C3=O)[C@@H](C)CC[C@]12C | Active
